What was measured:
Brain [1] = experiment: Ratio of drug level in brain after 2 mins to drug level in brain after 60 mins in ICR mouse; assay type: ADME, tissue-based; conditions: in vivo
How it was run: (§1)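 Male normal ICR mice (5 weeks old), n = 5 per time point, received a tail-vein injection of [18F] tracer (740–1110 kBq/mL) in saline containing 10% EtOH. Mice were sacrificed at 2, 10, 30 and 60 min. Organs were removed, weighed and gamma-counted, and data were expressed as %ID/g.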

[2] = Ratio of drug level in brain to blood in ICR mouse after 2 mins; assay type: ADME, tissue-based; conditions: brain and blood, read-out: BBR
How it was run: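 Male ICR mice (5 weeks) received the ¹⁸F tracer (740–1110 kBq/mL) in saline with 10% EtOH by tail-vein injection. Five mice per time point were sacrificed at 2, 10, 30 and 60 min. Organs were removed, weighed and gamma-counted, and expressed as %ID/g. The ratio is brain %ID/g over blood %ID/g at 2 min.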

Heart [3] = experiment: Biodistribution in ICR mouse heart assessed per gram of tissue at 740 to 1110 kBq/mL, iv measured 2 mins post-injection by gamma counting analysis; assay type: ADME, organism-based; conditions: in vivo; how it was run: as §1
Spleen [4] = experiment: Biodistribution in ICR mouse spleen assessed per gram of tissue at 740 to 1110 kBq/mL, iv measured 2 mins post-injection by gamma counting analysis; assay type: ADME, organism-based; conditions: in vivo; how it was run: as §1
Liver [5] = experiment: Biodistribution in ICR mouse liver assessed per gram of tissue at 740 to 1110 kBq/mL, iv measured 2 mins post-injection by gamma counting analysis; assay type: ADME, organism-based; conditions: in vivo; how it was run: as §1
Lung [6] = experiment: Biodistribution in ICR mouse lung assessed per gram of tissue at 740 to 1110 kBq/mL, iv measured 60 mins post-injection by gamma counting analysis; assay type: ADME, organism-based; conditions: in vivo, 1 h; how it was run: as §1
Intestine [7] = experiment: Biodistribution in ICR mouse intestine assessed per organ at 740 to 1110 kBq/mL, iv measured 30 mins post-injection by gamma counting analysis; assay type: ADME, organism-based; conditions: in vivo, 0.5 h; how it was run: as §1
Stomach [8] = experiment: Biodistribution in ICR mouse stomach assessed per organ at 740 to 1110 kBq/mL, iv measured 2 mins post-injection by gamma counting analysis; assay type: ADME, organism-based; conditions: in vivo; how it was run: as §1
Blood [9] = experiment: Biodistribution in ICR mouse blood assessed per gram of tissue at 740 to 1110 kBq/mL, iv measured 60 mins post-injection by gamma counting analysis; assay type: ADME, organism-based; conditions: in vivo, 1 h; how it was run: as §1
Blood [10] = experiment: Biodistribution in ICR mouse blood assessed per gram of tissue at 740 to 1110 kBq/mL, iv measured 30 mins post-injection by gamma counting analysis; assay type: ADME, organism-based; conditions: in vivo, 0.5 h; how it was run: as §1
Liver [11] = experiment: Biodistribution in ICR mouse liver assessed per gram of tissue at 740 to 1110 kBq/mL, iv measured 30 mins post-injection by gamma counting analysis; assay type: ADME, organism-based; conditions: in vivo, 0.5 h; how it was run: as §1
Blood [12] = experiment: Biodistribution in ICR mouse blood assessed per gram of tissue at 740 to 1110 kBq/mL, iv measured 2 mins post-injection by gamma counting analysis; assay type: ADME, organism-based; conditions: in vivo; how it was run: as §1
Spleen [13] = experiment: Biodistribution in ICR mouse spleen assessed per gram of tissue at 740 to 1110 kBq/mL, iv measured 30 mins post-injection by gamma counting analysis; assay type: ADME, organism-based; conditions: in vivo, 0.5 h; how it was run: as §1
Bone [14] = experiment: Biodistribution in ICR mouse bone assessed per gram of tissue at 740 to 1110 kBq/mL, iv measured 2 mins post-injection by gamma counting analysis; assay type: ADME, organism-based, Bone element; conditions: in vivo; how it was run: as §1
Intestine [15] = experiment: Biodistribution in ICR mouse intestine assessed per organ at 740 to 1110 kBq/mL, iv measured 2 mins post-injection by gamma counting analysis; assay type: ADME, organism-based; conditions: in vivo; how it was run: as §1
Brain [16] = experiment: Biodistribution in ICR mouse brain assessed per gram of tissue at 740 to 1110 kBq/mL, iv measured 2 mins post-injection by gamma counting analysis; assay type: ADME, organism-based; conditions: in vivo; how it was run: as §1
Heart [17] = experiment: Biodistribution in ICR mouse heart assessed per gram of tissue at 740 to 1110 kBq/mL, iv measured 10 mins post-injection by gamma counting analysis; assay type: ADME, organism-based; conditions: in vivo; how it was run: as §1
Stomach [18] = experiment: Biodistribution in ICR mouse stomach assessed per organ at 740 to 1110 kBq/mL, iv measured 30 mins post-injection by gamma counting analysis; assay type: ADME, organism-based; conditions: in vivo, 0.5 h; how it was run: as §1
Heart [19] = experiment: Biodistribution in ICR mouse heart assessed per gram of tissue at 740 to 1110 kBq/mL, iv measured 30 mins post-injection by gamma counting analysis; assay type: ADME, organism-based; conditions: in vivo, 0.5 h; how it was run: as §1
Blood [20] = experiment: Biodistribution in ICR mouse blood assessed per gram of tissue at 740 to 1110 kBq/mL, iv measured 10 mins post-injection by gamma counting analysis; assay type: ADME, organism-based; conditions: in vivo; how it was run: as §1
Bone [21] = experiment: Biodistribution in ICR mouse bone assessed per gram of tissue at 740 to 1110 kBq/mL, iv measured 60 mins post-injection by gamma counting analysis; assay type: ADME, organism-based, Bone element; conditions: in vivo, 1 h; how it was run: as §1
Intestine [22] = experiment: Biodistribution in ICR mouse intestine assessed per organ at 740 to 1110 kBq/mL, iv measured 10 mins post-injection by gamma counting analysis; assay type: ADME, organism-based; conditions: in vivo; how it was run: as §1
Kidney [23] = experiment: Biodistribution in ICR mouse kidney assessed per gram of tissue at 740 to 1110 kBq/mL, iv measured 60 mins post-injection by gamma counting analysis; assay type: ADME, organism-based; conditions: in vivo, 1 h; how it was run: as §1
Spleen [24] = experiment: Biodistribution in ICR mouse spleen assessed per gram of tissue at 740 to 1110 kBq/mL, iv measured 60 mins post-injection by gamma counting analysis; assay type: ADME, organism-based; conditions: in vivo, 1 h; how it was run: as §1
Liver [25] = experiment: Biodistribution in ICR mouse liver assessed per gram of tissue at 740 to 1110 kBq/mL, iv measured 10 mins post-injection by gamma counting analysis; assay type: ADME, organism-based; conditions: in vivo; how it was run: as §1
Bone [26] = experiment: Biodistribution in ICR mouse bone assessed per gram of tissue at 740 to 1110 kBq/mL, iv measured 10 mins post-injection by gamma counting analysis; assay type: ADME, organism-based, Bone element; conditions: in vivo; how it was run: as §1
Brain [27] = experiment: Biodistribution in ICR mouse brain assessed per gram of tissue at 740 to 1110 kBq/mL, iv measured 60 mins post-injection by gamma counting analysis; assay type: ADME, organism-based; conditions: in vivo, 1 h; how it was run: as §1
Stomach [28] = experiment: Biodistribution in ICR mouse stomach assessed per organ at 740 to 1110 kBq/mL, iv measured 10 mins post-injection by gamma counting analysis; assay type: ADME, organism-based; conditions: in vivo; how it was run: as §1
Lung [29] = experiment: Biodistribution in ICR mouse lung assessed per gram of tissue at 740 to 1110 kBq/mL, iv measured 10 mins post-injection by gamma counting analysis; assay type: ADME, organism-based; conditions: in vivo; how it was run: as §1
[30] = Partition coefficient, log D of the compound in n-octanol-PBS […] at pH 7.4; assay type: physicochemical
How it was run: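 [18F] tracer (1110 kBq) was added to 3.0 g n-octanol plus 3.0 g PBS (0.05 M, pH 7.4), vortexed 3 min at room temperature, then centrifuged 5 min at 3000 rpm.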

Lung [31] = experiment: Biodistribution in ICR mouse lung assessed per gram of tissue at 740 to 1110 kBq/mL, iv measured 2 mins post-injection by gamma counting analysis; assay type: ADME, organism-based; conditions: in vivo; how it was run: as §1
Kidney [32] = experiment: Biodistribution in ICR mouse kidney assessed per gram of tissue at 740 to 1110 kBq/mL, iv measured 30 mins post-injection by gamma counting analysis; assay type: ADME, organism-based; conditions: in vivo, 0.5 h; how it was run: as §1
Intestine [33] = experiment: Biodistribution in ICR mouse intestine assessed per organ at 740 to 1110 kBq/mL, iv measured 60 mins post-injection by gamma counting analysis; assay type: ADME, organism-based; conditions: in vivo, 1 h; how it was run: as §1
Stomach [34] = experiment: Biodistribution in ICR mouse stomach assessed per organ at 740 to 1110 kBq/mL, iv measured 60 mins post-injection by gamma counting analysis; assay type: ADME, organism-based; conditions: in vivo, 1 h; how it was run: as §1
Lung [35] = experiment: Biodistribution in ICR mouse lung assessed per gram of tissue at 740 to 1110 kBq/mL, iv measured 30 mins post-injection by gamma counting analysis; assay type: ADME, organism-based; conditions: in vivo, 0.5 h; how it was run: as §1
Heart [36] = experiment: Biodistribution in ICR mouse heart assessed per gram of tissue at 740 to 1110 kBq/mL, iv measured 60 mins post-injection by gamma counting analysis; assay type: ADME, organism-based; conditions: in vivo, 1 h; how it was run: as §1
Liver [37] = experiment: Biodistribution in ICR mouse liver assessed per gram of tissue at 740 to 1110 kBq/mL, iv measured 60 mins post-injection by gamma counting analysis; assay type: ADME, organism-based; conditions: in vivo, 1 h; how it was run: as §1
Brain [38] = experiment: Biodistribution in ICR mouse brain assessed per gram of tissue at 740 to 1110 kBq/mL, iv measured 10 mins post-injection by gamma counting analysis; assay type: ADME, organism-based; conditions: in vivo; how it was run: as §1
Spleen [39] = experiment: Biodistribution in ICR mouse spleen assessed per gram of tissue at 740 to 1110 kBq/mL, iv measured 10 mins post-injection by gamma counting analysis; assay type: ADME, organism-based; conditions: in vivo; how it was run: as §1
Brain [40] = experiment: Biodistribution in ICR mouse brain assessed per gram of tissue at 740 to 1110 kBq/mL, iv measured 30 mins post-injection by gamma counting analysis; assay type: ADME, organism-based; conditions: in vivo, 0.5 h; how it was run: as §1
Kidney [41] = experiment: Biodistribution in ICR mouse kidney assessed per gram of tissue at 740 to 1110 kBq/mL, iv measured 10 mins post-injection by gamma counting analysis; assay type: ADME, organism-based; conditions: in vivo; how it was run: as §1
Bone [42] = experiment: Biodistribution in ICR mouse bone assessed per gram of tissue at 740 to 1110 kBq/mL, iv measured 30 mins post-injection by gamma counting analysis; assay type: ADME, organism-based, Bone element; conditions: in vivo, 0.5 h; how it was run: as §1
Kidney [43] = experiment: Biodistribution in ICR mouse kidney assessed per gram of tissue at 740 to 1110 kBq/mL, iv measured 2 mins post-injection by gamma counting analysis; assay type: ADME, organism-based; conditions: in vivo; how it was run: as §1
[44] = target: Amyloid-beta precursor protein (Homo sapiens, UniProt P05067); experiment: Displacement of [125I]IMPY from amyloid beta (1 to 42) (unknown origin) after 3 hrs by gamma counting analysis
Sequence of Amyloid-beta precursor protein (P05067 whole entry): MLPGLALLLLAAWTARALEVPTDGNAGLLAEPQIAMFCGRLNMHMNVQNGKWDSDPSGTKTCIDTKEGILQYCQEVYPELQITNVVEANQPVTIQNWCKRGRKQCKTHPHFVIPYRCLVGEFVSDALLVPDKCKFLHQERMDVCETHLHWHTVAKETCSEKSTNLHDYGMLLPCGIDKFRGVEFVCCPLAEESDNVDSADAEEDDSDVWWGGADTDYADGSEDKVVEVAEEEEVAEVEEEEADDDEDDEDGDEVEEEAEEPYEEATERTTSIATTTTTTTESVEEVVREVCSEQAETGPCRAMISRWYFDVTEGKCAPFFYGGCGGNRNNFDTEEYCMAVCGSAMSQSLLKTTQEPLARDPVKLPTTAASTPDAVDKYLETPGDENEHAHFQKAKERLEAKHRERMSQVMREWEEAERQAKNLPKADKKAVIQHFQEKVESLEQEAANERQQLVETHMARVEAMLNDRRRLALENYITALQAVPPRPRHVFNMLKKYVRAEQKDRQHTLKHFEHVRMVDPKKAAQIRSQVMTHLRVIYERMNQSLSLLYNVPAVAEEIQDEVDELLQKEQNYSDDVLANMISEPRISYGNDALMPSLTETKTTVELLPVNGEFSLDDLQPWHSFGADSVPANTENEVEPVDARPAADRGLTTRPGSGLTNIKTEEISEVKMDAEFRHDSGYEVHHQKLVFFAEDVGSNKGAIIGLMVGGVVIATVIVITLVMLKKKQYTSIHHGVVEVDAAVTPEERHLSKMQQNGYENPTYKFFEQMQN
How it was run: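 Test compound ranged over 10^-4 to 10^-8.5 in ethanol, in 0.05% BSA, 1 mL total. Incubation was 3 h at room temperature, then GF/B filtration and gamma counting. IC50 came from three independent experiments, and Ki was derived by Cheng–Prusoff.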

OCCOc1ccc(-c2cc3cc([125I])ccc3[nH]2)cc1
Ratio (Brain [1]): 1.17
Kp at 2 min [2]: 0.52

CN(CC[18F])c1ccc(-c2cc3ccccc3[nH]2)cc1
Drug uptake (Heart [3]): 6.76 %ID
Drug uptake (Spleen [4]): 2.73 %ID
Drug uptake (Liver [5]): 10.47 %ID
Drug uptake (Lung [6]): 3.57 %ID
Drug uptake (Intestine [7]): 9 %ID
Drug uptake (Stomach [8]): 1.38 %ID
Drug uptake (Blood [9]): 4.37 %ID
Drug uptake (Blood [10]): 4.21 %ID
Drug uptake (Liver [11]): 4.86 %ID
Drug uptake (Blood [12]): 3.38 %ID
Drug uptake (Spleen [13]): 3.23 %ID
Drug uptake (Bone [14]): 2.05 %ID
Drug uptake (Intestine [15]): 6.5 %ID
Drug uptake (Brain [16]): 5.82 %ID
Drug uptake (Heart [17]): 4.95 %ID
Drug uptake (Stomach [18]): 1.43 %ID
Drug uptake (Heart [19]): 3.71 %ID
Drug uptake (Blood [20]): 3.81 %ID
Drug uptake (Bone [21]): 9.71 %ID
Drug uptake (Intestine [22]): 9.06 %ID
Drug uptake (Kidney [23]): 3.54 %ID
Drug uptake (Spleen [24]): 2.71 %ID
Drug uptake (Liver [25]): 8.38 %ID
Drug uptake (Bone [26]): 4.13 %ID
Ratio (Brain [1]): 2.1
Drug uptake (Brain [27]): 2.77 %ID
Drug uptake (Stomach [28]): 1.54 %ID
Drug uptake (Lung [29]): 5.81 %ID
Kp at 2 min [2]: 1.72
logD [30]: 3.61
Drug uptake (Lung [31]): 6.57 %ID
Drug uptake (Kidney [32]): 4.17 %ID
Drug uptake (Intestine [33]): 11.04 %ID
Drug uptake (Stomach [34]): 1.09 %ID
Drug uptake (Lung [35]): 4.27 %ID
Drug uptake (Heart [36]): 3.81 %ID
Drug uptake (Liver [37]): 4.15 %ID
Drug uptake (Brain [38]): 5.07 %ID
Drug uptake (Spleen [39]): 3.97 %ID
Drug uptake (Brain [40]): 3.41 %ID
Drug uptake (Kidney [41]): 5.62 %ID
Drug uptake (Bone [42]): 5.95 %ID
Drug uptake (Kidney [43]): 9.66 %ID

CN(CCCF)c1ccc(-c2cc3ccccc3[nH]2)cc1
Ki [44]: 31.5 nM

From ChEMBL document CHEMBL2396535, “Synthesis and biological evaluation of 18F-labled 2-phenylindole derivatives as PET imaging probes for β-amyloid plaques” (Bioorg Med Chem, 2013)
